Source: PubChem (Broad Institute)
ERAP1 inh: human ERAP1 aminopeptidase inhibitors, primary screen, biochemical, single point, plate reader. recombinant ERAP1, Leu-AMC fluorescence, 60 min. inhibition, % at 10.7 µM. actives 0.15% (n = 340,000);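 active = mean replicate inhibition of at least 30%, or all replicates individually reaching that 30% level; inactive = mean below 30% and not every replicate reaching it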
S100A4 MyoIIA: inhibitors of S100A4-myosin IIA peptide binding, primary screen, biochemical, fluorescence polarization, TAMRA-MyoIIA peptide; inhibition, % at 10.7 µM; actives 0.14% (n = 360,000); AID 652163, 2013;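 active = mean inhibition of at least 70% across replicates, with every replicate also reaching that level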
Target sequence (P26447 whole entry, looked up): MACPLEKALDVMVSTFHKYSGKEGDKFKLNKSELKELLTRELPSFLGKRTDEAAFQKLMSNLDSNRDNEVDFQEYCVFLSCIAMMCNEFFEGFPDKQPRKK
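Material: human S100A4 monomer with TAMRA-labelled myosin IIA peptide; buffer or medium: HEPES pH 7.2 with CaCl2, KCl, NaCl, DTT, Triton; compound dosing: one concentration per compound; schedule: 5 min incubation before reading; benchmarks: neutral control DMSO, positive control TFP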
ERp5 inh: inhibitors of ERp5-driven insulin aggregation, primary screen, biochemical, turbidity, absorbance 650 nm, single point | inhibition, % at 9.99 µM | actives 0.05% (n = 350,000) | 90 min | AID 651711, 2012;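 active = mean replicate inhibition above about 25%, with every replicate also reaching it, limit read from the data, passing the limit was not always enough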
PDI turbidity: inhibitors of human PDI, primary screen, biochemical, turbidity, single point, plate reader; actives 0.052% (n = 350,000); AID 588391, 2011; PDI insulin aggregation turbidity, A650, 90 min; inhibition, % at 10 µM; Protein disulfide-isomerase (Homo sapiens), P07237;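 active = mean inhibition across replicates of 30% or more, whatever share of single replicates reach that level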
FGF22 binding: binders of human FGF22 protein, primary screen, FGF22 synaptogenesis inhibitor project, biophysical, thermal shift, single point; Fibroblast growth factor 22 (Homo sapiens), Q9HCT0; recombinant FGF22 thermal shift, SYPRO orange fluorescence; percent of sucrose octasulfate shift, DMSO zero; actives 1.5% (n = 340,000); activity (Tm shift, normalised), % at 9.99 µM;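 active = mean Tm shift, scaled 0 neutral to 100 positive control, at about 1.3% or above, every replicate too, limit read from the data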
Target sequence (Q9HCT0 whole entry, looked up): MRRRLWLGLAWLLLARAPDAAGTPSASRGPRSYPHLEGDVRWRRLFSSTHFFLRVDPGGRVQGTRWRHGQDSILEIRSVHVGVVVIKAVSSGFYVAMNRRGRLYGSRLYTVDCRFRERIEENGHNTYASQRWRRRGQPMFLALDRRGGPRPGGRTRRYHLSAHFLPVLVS
Each line names hits and unclear results; the compound was inactive in the other large screens. This excerpt belongs to a sample that is enriched for hits.

O=C(O)C1=CC[C@@H](c2ccc(Cl)cc2)N(S(=O)(=O)c2ccc(Cl)cc2)[C@H]1c1ccc(F)cc1	none
COc1ccccc1CNC(=O)CCS(=O)(=O)c1ccc2c(c1)CC(C)N2C(=O)C1CC1 (configuration not stated)	none
Cc1cc2cc(CNC(=O)Nc3cccc(Cl)c3)ccc2n1C	S100A4 MyoIIA 78
OC(Cc1ccncc1)c1ccccc1Cl (configuration not stated)	FGF22 binding 43.4
CCC(=O)N1CC2(CCN(Cc3nccs3)CC2)c2c(n(C)c3cc(OC)ccc23)[C@H]1CO	none (no result: PDI turbidity)
CC[C@@]1(C(=O)OC)N[C@H](CN(C)C(=O)c2ccccc2)[C@@H]2C(=O)N(C)C(=O)[C@@H]21	FGF22 binding 43
Cc1cc(C)c(NC(=O)C2=COCCO2)c(C)c1	none
c1ccc(N=C2SCCCS2)cc1	FGF22 binding 43
CN1c2ccc(C3=CCCCC3)cc2[C@@H]2[C@@H](CCN2C(=O)C2CC2)[C@H]1CO	S100A4 MyoIIA 117.8 (no result: PDI turbidity, FGF22 binding)
O=C(N/N=C/c1ccc(O)c(O)c1)C1CC1	none
COc1ccc(C(=O)NC(=S)NNC(=O)c2ccc(NC(C)=O)cc2)cc1Br	FGF22 binding 43.0
CC(C)C(NC(=O)c1ccc(F)cc1)C(=O)N1CCC1 (configuration not stated)	none
COc1cc(OC)cc(C(=O)N2CCN(Cc3ccccc3Br)CC2)c1	FGF22 binding 43.2
O=C(NCC1CCCCC1)c1cccnc1	none
COc1ccc(NS(=O)(=O)c2cc(NC(=O)c3cc(=O)c4ccccc4o3)ccc2OC)cc1	FGF22 binding 43.4
Cc1nc2ccccc2nc1CSc1nnc(N)s1	none (no result: ERAP1 inh, S100A4 MyoIIA, ERp5 inh, FGF22 binding)
CC(C)NC(=O)N(C)C[C@@H]1OCCCC[C@@H](C)Oc2ccc(NC(=O)Nc3ccc(C(F)(F)F)cc3)cc2C(=O)N([C@H](C)CO)C[C@@H]1C	none (no result: PDI turbidity)
OCC(O)C1OC(Nc2ccc(Br)cc2)C(O)C1O (configuration not stated)	FGF22 binding 43
CC(=O)Nc1ccc2c(c1)C(=O)N(C)[C@H]1CC[C@@H](CC(=O)N3CCc4ccccc4C3)O[C@@H]1CO2	none (no result: ERAP1 inh, S100A4 MyoIIA, ERp5 inh, PDI turbidity)
CNC[C@@H]1Oc2ccc(NC(=O)Nc3cccc4ccccc34)cc2C(=O)N([C@H](C)CO)C[C@@H]1C	S100A4 MyoIIA 137 (no result: PDI turbidity)
Cc1cc(O)cc(=O)n1Cc1ccccc1	none
[O-]/C(=C(\C(=S)NCc1ccccc1)[n+]1ccccc1)c1ccc(Cl)s1	FGF22 binding 43
CCCCOC(=O)Cn1c(=O)n(CC(=O)OCCCC)c2ccccc21	none (no result: ERAP1 inh, S100A4 MyoIIA, ERp5 inh, FGF22 binding)
